From ChEMBL document CHEMBL4371006, “Discovery of N-[4-(Quinolin-4-yloxy)phenyl]benzenesulfonamides as Novel AXL Kinase Inhibitors” (J Med Chem, 2018)

Columns and labels:
[1] = Efflux ratio of apparent permeability from basolateral to apical side over apical to basolateral side in human Caco2 cells at 10 uM after 2 hrs by LC-MS/MS analysis; format: ADME, cell-based; conditions: Caco-2
How it was run: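 Caco-2 monolayers differentiated 3 weeks, integrity checked by Lucifer yellow transport. Compound at 10 µM for 2 h; apical transport buffer (glucose, 10 mM HEPES, HBSS, pH 6.5, 100 µM Lucifer yellow), basolateral buffer pH 7.4. Papp = (dQ/dt)/C0A; efflux ratio = Papp(B→A)/Papp(A→B).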

[2] = Apparent permeability from apical to basolateral side in human Caco2 cells at 10 uM after 2 hrs by LC-MS/MS analysis; format: ADME, cell-based; conditions: Caco-2
How it was run: (§1)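 Caco-2 cells differentiated three weeks in 96-well format, monolayer integrity checked by Lucifer yellow transport. Compound at 10 µM for 2 h; apical buffer HBSS/10 mM HEPES/glucose pH 6.5 with 100 µM Lucifer yellow, basolateral buffer pH 7.4. Papp = (dQ/dt)/C0A; efflux ratio Papp(B→A)/Papp(A→B).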

[3] = Apparent permeability from basolateral to apical side in human Caco2 cells at 10 uM after 2 hrs by LC-MS/MS analysis; format: ADME, cell-based; conditions: Caco-2; how it was run: as §1
[4] = biological target: Tyrosine-protein kinase Lyn (Homo sapiens, UniProt P07948); experiment: Binding affinity to LYN in SILAC-labeled human MDA-MB-231 cells lysate by mass spectrometry based kinAffinity assay; format: subcellular
How it was run: (§2)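 Chemical proteomics: MDA-MB-231 lysate bound to matrix of immobilized broad kinase inhibitors at several densities (BC50), then competed with increasing free compound (CC50); proteins quantified by mass spectrometry, Kd via Cheng-Prusoff. Two competition formats run in parallel to check equilibrium.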

[5] = biological target: Proto-oncogene tyrosine-protein kinase Src (Homo sapiens, UniProt P12931); experiment: Binding affinity to SRC in SILAC-labeled human MDA-MB-231 cells lysate by mass spectrometry based kinAffinity assay; format: subcellular
How it was run: (§3)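 MDA-MB-231 lysate applied to KinAffinity matrix of immobilized broadband kinase inhibitors at graded densities to obtain BC50 per target. Competition then run with increasing free compound to give CC50; Kd derived by Cheng-Prusoff. Two competition experiments in parallel to check equilibrium, one with lysate pre-incubated with compound before adding matrix. Quantitation by mass spectrometry.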

[6] = biological target: T1, Tyrosine-protein kinase receptor UFO (Homo sapiens, UniProt P30530); experiment: Binding affinity to AXL in SILAC-labeled human MDA-MB-231 cells lysate by mass spectrometry based kinAffinity assay; format: subcellular; how it was run: as §2
T1 sequence (P30530 whole entry): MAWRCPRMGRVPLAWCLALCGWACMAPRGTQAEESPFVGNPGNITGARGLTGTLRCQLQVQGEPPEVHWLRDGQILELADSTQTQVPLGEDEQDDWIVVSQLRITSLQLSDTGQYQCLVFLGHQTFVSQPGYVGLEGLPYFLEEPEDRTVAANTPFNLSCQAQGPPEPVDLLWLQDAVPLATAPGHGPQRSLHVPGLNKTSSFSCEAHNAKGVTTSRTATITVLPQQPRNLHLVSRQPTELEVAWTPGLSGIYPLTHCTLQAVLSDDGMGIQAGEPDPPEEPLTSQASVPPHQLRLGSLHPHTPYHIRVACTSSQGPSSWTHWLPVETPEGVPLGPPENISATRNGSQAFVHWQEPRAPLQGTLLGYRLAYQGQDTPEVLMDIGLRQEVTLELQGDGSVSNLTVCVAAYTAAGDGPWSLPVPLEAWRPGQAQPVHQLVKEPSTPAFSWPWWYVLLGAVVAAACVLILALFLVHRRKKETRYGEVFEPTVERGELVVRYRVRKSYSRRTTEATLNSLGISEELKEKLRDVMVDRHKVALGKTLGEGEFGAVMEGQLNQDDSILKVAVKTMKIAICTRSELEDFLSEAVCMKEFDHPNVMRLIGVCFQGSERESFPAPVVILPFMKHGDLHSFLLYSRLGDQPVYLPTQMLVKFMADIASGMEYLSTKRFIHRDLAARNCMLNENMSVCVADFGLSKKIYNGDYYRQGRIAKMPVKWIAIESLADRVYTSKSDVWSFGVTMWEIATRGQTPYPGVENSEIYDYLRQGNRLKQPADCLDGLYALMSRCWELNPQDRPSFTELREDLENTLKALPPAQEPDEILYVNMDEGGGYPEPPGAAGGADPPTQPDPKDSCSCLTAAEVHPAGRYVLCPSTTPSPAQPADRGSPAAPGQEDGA

[7] = biological target: Tyrosine-protein kinase ABL2 (Homo sapiens, UniProt P42684); experiment: Binding affinity to ABL2 in SILAC-labeled human MDA-MB-231 cells lysate by mass spectrometry based kinAffinity assay; format: subcellular; how it was run: as §2
[8] = biological target: Serine/threonine-protein kinase Nek1 (Homo sapiens, UniProt Q96PY6); experiment: Binding affinity to NEK1 in SILAC-labeled human MDA-MB-231 cells lysate by mass spectrometry based kinAffinity assay; format: subcellular; how it was run: as §3
[9] = biological target: 5'-AMP-activated protein kinase subunit gamma-1 (Homo sapiens, UniProt P54619); experiment: Binding affinity to PRKAG1 in SILAC-labeled human MDA-MB-231 cells lysate by mass spectrometry based kinAffinity assay; format: subcellular; how it was run: as §3
[10] = biological target: Mitogen-activated protein kinase kinase kinase kinase 3 (Homo sapiens, UniProt Q8IVH8); experiment: Binding affinity to MAP4K3 in SILAC-labeled human MDA-MB-231 cells lysate by mass spectrometry based kinAffinity assay; format: subcellular; how it was run: as §2
[11] = biological target: Serine/threonine-protein kinase 4 (Homo sapiens, UniProt Q13043); experiment: Binding affinity to MST1 in SILAC-labeled human MDA-MB-231 cells lysate by mass spectrometry based kinAffinity assay; format: subcellular; how it was run: as §3
[12] = biological target: Mitogen-activated protein kinase kinase kinase kinase 5 (Homo sapiens, UniProt Q9Y4K4); experiment: Binding affinity to MAP4K5 in SILAC-labeled human MDA-MB-231 cells lysate by mass spectrometry based kinAffinity assay; format: subcellular; how it was run: as §2
[13] = biological target: Serine/threonine-protein kinase 3 (Homo sapiens, UniProt Q13188); experiment: Binding affinity to MST2 in SILAC-labeled human MDA-MB-231 cells lysate by mass spectrometry based kinAffinity assay; format: subcellular; how it was run: as §3
[14] = biological target: Tyrosine-protein kinase Yes (Homo sapiens, UniProt P07947); experiment: Binding affinity to YES in SILAC-labeled human MDA-MB-231 cells lysate by mass spectrometry based kinAffinity assay; format: subcellular; how it was run: as §3
TGF-beta receptor type-2 = TGF-beta receptor type-2 (Homo sapiens, UniProt P37173); experiment: Binding affinity to TGFBR2 in SILAC-labeled human MDA-MB-231 cells lysate by mass spectrometry based kinAffinity assay; format: subcellular; how it was run: as §3
[15] = biological target: Dual specificity mitogen-activated protein kinase kinase 2 (Homo sapiens, UniProt P36507); experiment: Binding affinity to MAP2K2 in SILAC-labeled human MDA-MB-231 cells lysate by mass spectrometry based kinAffinity assay; format: subcellular; how it was run: as §2
[16] = biological target: Serine/threonine-protein kinase ULK3 (Homo sapiens, UniProt Q6PHR2); experiment: Binding affinity to ULK3 in SILAC-labeled human MDA-MB-231 cells lysate by mass spectrometry based kinAffinity assay; format: subcellular; how it was run: as §3
[17] = biological target: Inhibitor of nuclear factor kappa-B kinase subunit epsilon (Homo sapiens, UniProt Q14164); experiment: Binding affinity to IKKE in SILAC-labeled human MDA-MB-231 cells lysate by mass spectrometry based kinAffinity assay; format: subcellular; how it was run: as §2

Dual specificity mitogen-activated protein kinase kinase 2, sequence (P36507 whole entry): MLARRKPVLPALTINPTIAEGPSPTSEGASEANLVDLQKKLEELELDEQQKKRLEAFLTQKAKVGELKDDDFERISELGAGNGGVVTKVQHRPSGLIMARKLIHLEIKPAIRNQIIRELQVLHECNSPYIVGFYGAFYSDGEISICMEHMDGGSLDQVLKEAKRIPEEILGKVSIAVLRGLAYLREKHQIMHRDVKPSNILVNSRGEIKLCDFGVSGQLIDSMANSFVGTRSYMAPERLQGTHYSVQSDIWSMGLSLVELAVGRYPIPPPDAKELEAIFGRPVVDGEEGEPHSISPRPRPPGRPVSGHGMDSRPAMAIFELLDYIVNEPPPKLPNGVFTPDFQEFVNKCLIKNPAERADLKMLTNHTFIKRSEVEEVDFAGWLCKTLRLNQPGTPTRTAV
Serine/threonine-protein kinase 4, sequence (Q13043 whole entry): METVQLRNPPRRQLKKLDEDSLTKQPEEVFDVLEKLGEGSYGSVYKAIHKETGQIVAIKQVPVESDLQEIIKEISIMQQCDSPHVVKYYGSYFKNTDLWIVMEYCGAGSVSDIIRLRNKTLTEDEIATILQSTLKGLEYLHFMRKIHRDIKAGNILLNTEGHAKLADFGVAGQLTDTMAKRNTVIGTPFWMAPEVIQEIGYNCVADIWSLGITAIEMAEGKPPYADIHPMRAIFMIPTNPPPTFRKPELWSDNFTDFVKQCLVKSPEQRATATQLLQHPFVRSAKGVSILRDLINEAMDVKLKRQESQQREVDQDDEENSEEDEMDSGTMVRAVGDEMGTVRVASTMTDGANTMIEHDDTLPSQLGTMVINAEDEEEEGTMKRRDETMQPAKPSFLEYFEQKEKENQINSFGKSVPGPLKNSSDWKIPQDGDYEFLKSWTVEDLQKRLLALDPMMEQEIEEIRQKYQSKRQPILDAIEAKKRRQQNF
Proto-oncogene tyrosine-protein kinase Src, sequence (P12931 2-536 limits assumed): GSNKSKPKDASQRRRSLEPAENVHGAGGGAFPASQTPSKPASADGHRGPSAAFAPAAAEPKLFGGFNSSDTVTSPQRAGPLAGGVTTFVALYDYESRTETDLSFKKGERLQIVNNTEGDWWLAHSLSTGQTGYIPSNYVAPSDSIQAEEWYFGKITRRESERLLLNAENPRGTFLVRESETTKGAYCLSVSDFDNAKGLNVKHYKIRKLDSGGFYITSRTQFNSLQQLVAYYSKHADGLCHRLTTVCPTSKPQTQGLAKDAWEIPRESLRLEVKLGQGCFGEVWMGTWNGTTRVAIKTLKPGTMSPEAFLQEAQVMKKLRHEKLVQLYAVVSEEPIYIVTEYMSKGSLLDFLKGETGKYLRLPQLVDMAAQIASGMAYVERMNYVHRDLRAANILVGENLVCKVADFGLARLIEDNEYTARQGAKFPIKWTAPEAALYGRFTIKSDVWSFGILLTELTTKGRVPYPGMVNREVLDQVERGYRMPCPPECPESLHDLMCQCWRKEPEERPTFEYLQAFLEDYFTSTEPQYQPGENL
Tyrosine-protein kinase ABL2, sequence (P42684 whole entry): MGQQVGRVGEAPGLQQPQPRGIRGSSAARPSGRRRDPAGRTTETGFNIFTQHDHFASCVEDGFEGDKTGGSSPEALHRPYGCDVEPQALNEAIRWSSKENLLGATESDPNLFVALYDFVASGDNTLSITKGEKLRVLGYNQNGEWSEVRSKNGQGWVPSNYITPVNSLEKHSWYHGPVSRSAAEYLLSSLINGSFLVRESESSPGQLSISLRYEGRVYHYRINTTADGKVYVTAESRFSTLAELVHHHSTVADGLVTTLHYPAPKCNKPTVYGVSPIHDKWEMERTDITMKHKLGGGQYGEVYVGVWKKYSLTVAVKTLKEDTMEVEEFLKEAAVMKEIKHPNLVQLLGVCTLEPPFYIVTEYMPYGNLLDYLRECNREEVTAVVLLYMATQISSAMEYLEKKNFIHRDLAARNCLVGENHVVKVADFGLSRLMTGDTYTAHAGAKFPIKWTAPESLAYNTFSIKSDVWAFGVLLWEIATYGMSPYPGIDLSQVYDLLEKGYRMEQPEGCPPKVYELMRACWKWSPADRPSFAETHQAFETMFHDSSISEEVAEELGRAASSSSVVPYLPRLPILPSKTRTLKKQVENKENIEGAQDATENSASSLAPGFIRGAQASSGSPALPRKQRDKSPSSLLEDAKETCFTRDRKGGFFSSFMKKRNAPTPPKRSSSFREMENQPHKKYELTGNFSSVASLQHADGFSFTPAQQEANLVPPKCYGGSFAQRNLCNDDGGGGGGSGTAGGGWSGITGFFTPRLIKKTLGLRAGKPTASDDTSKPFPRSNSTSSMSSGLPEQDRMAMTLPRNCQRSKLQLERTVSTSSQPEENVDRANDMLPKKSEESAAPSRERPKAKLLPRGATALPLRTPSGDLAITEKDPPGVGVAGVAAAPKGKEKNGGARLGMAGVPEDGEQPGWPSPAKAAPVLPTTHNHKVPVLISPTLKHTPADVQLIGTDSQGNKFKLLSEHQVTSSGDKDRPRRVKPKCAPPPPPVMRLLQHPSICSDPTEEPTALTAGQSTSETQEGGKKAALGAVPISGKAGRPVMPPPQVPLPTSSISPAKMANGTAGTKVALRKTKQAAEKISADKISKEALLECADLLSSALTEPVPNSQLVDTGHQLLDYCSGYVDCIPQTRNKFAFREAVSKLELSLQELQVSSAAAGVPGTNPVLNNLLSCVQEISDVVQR
Tyrosine-protein kinase Yes, sequence (P07947 whole entry): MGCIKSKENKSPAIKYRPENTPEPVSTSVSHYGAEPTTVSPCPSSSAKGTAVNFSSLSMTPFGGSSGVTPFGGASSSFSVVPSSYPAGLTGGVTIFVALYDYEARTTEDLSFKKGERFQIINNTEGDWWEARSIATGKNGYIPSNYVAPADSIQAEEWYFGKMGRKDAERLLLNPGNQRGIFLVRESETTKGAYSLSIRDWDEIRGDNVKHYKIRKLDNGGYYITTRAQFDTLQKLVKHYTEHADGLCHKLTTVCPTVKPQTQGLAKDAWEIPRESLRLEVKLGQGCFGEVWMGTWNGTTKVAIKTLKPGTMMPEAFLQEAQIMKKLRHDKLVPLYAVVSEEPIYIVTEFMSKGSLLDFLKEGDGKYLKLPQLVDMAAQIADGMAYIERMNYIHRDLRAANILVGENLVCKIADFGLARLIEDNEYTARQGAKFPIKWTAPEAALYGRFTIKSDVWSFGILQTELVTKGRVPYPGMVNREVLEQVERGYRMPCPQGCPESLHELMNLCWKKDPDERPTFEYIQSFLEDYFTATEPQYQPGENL
Mitogen-activated protein kinase kinase kinase kinase 5, sequence (Q9Y4K4 whole entry): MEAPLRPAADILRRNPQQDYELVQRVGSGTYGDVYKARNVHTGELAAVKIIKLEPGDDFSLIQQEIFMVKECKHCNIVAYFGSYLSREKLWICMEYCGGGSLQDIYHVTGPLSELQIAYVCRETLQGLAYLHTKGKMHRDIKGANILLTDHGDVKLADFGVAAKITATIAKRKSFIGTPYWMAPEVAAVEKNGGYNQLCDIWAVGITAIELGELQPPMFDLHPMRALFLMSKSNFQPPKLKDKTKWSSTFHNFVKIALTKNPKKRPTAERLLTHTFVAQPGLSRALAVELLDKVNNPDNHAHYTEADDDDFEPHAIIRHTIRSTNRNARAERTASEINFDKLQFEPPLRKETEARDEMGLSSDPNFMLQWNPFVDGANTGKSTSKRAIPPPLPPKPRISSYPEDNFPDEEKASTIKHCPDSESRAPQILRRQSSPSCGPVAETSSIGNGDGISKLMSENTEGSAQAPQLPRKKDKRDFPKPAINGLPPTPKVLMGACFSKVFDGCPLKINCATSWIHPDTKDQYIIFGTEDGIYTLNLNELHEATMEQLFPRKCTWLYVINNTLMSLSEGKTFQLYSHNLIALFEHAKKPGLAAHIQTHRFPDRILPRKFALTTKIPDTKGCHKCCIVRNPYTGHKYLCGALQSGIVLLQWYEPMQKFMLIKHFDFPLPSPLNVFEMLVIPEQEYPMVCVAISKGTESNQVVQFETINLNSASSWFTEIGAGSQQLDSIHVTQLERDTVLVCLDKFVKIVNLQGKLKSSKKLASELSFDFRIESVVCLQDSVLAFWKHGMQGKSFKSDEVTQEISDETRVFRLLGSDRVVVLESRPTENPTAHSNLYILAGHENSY
Tyrosine-protein kinase Lyn, sequence (P07948 whole entry): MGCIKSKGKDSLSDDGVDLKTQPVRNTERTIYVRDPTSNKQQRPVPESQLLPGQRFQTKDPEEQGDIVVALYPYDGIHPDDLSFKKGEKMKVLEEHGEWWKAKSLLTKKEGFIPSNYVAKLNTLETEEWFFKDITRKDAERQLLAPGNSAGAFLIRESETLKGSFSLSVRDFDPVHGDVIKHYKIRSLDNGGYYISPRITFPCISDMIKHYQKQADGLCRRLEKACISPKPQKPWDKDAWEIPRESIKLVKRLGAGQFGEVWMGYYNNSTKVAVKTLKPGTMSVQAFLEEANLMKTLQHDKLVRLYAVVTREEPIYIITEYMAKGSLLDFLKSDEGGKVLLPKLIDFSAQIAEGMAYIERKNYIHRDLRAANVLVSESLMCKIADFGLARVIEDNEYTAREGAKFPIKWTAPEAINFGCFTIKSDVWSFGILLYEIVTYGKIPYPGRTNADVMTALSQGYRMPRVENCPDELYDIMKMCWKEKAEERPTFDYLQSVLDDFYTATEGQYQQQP
Serine/threonine-protein kinase 3, sequence (Q13188 whole entry): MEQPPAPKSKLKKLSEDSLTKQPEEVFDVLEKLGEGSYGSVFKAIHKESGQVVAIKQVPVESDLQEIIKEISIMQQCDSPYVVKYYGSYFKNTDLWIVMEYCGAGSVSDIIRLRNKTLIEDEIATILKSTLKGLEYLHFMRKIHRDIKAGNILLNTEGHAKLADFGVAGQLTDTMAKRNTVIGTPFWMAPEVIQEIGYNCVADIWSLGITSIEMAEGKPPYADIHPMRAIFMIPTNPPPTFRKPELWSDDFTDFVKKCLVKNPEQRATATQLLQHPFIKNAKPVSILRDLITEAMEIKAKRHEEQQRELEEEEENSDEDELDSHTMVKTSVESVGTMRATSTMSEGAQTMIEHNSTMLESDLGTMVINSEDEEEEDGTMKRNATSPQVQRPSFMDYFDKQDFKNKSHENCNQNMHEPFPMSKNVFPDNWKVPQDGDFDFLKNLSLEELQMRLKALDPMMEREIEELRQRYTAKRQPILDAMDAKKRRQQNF

| Kd(free) [4] | Kd(free) [5] | Kd(free) [6] | Kd(free) [7] | Kd(free) [8] | Kd(free) [9] | Kd(free) [10] | Kd(free) [11] | Kd(free) [12] | Kd(free) [13] | Kd(free) [14] | Kd(free) (TGF-beta receptor type-2) | Kd(free) [15] | Kd(free) [16] | Kd(free) [17] | SMILES | efflux ratio at 2 h, 10 µM [1] | Papp A→B at 2 h, 10 µM [2] | Papp B→A at 2 h, 10 µM [3] |
| --- | --- | --- | --- | --- | --- | --- | --- | --- | --- | --- | --- | --- | --- | --- | --- | --- | --- | --- |
|  |  |  |  |  |  |  |  |  |  |  |  |  |  |  | COc1cc2c(Oc3ccc(NS(=O)(=O)c4cc(F)ccc4F)cc3F)ccnc2cc1OCCCN1CCCC(C)C1 (stereo unspecified) | 6.6 | 2.4 ×10⁻⁶ cm/s | 14.6 ×10⁻⁶ cm/s |
| 0.011 µM | 0.096 µM | 0.006 µM | 0.016 µM | 5.043 µM | 1.871 µM | 1.367 µM | 2.08 µM | 0.008 µM | 5.223 µM | 0.04 µM | 7.385 µM | 8.852 µM | > 2.513 µM | 0.122 µM | COc1cc2c(Oc3ccc(NS(=O)(=O)c4c(F)cccc4F)cc3F)ccnc2cc1OCCCN1CCN(C)CC1 |  |  |  |
| 0.029 µM | 0.254 µM | 0.015 µM | 0.071 µM | 5.146 µM | 0.825 µM | 2.08 µM | 2.433 µM | 0.024 µM | > 6.454 µM | 0.178 µM | 1.86 µM | 6.917 µM | > 2.514 µM | 0.282 µM | COc1cc2c(Oc3ccc(NS(=O)(=O)c4cc(F)ccc4F)cc3F)ccnc2cc1OCCCN1CCN(C)CC1 | 2.3 | 7.4 ×10⁻⁶ cm/s | 17 ×10⁻⁶ cm/s |
